A word on the Kd: it is the concentration at which binding is half-saturated. Broadly, the stoichiometry N is a count of units in the complex or per binding partner.

B1: gp78 RING finger (aa 313-380) (domain or fragment, human, UniProt Q9UKV5 313-380, looked up)
chain: KNYLRVVGNMEARFAVATPEELAVNNDDCAICWDSMQAARKLPCGHLFHNSCLRSWLEQDTSCPTCRM
B2: G2BR peptide (Ube2g2 binding region of gp78, amino acids 574-600) (peptide, UniProt Q9UKV5 574-600, looked up)
peptide: SADERQRMLVQRKDELLQQARKRFLNK
B3: Ube2g2 (enzyme)
chain: MAGTALKRLMAEYKQLTLNPPEGIVAGPMNEENFFEWEALIMGPEDTCFEFGVFPAILSFPLDYPLSPPKMRFTCEMFHPNIYPDGRVCISILHAPGDDPMGYESSAERWSPVQSVEKILLSVVSMLAEPNDESGANVDASKMWRDDREQFYKIAKQIVQKSLGL

Experiment [1] addresses Ube2g2 (UniProt P60604). Description: NMR titration.
In experiment [2] the target is Ube2g2 (UniProt P60604). Description: ITC. For orientation: Isothermal titration calorimetry measures the heat released or taken up as one component is titrated into another.
Experiment [3] concerns the target T1, Ube2g2 (Homo sapiens, UniProt P60604).
T1 sequence (P60604 1-165): B3 chain
Description: ITC of Ube2g2 with G2BR peptides. The class given is binding.

Another experiment concerns Ube2g2:RING finger. Description: Fraction of Ube2g2 bound to gp78 RING finger in discharge reactions. The class given is binding. As to conditions: 8 μM gp78 RING finger, peptide 4 μM.
Experiment [4] has as its system Ube2g2Δ96-108. Nature of the experiment: Binding of G2BR to Ube2g2Δ96-108.
The target of experiment [5] is T1, Ube2g2. Nature of the experiment: NMR titration of Ube2g2 with G2BR peptides. The class given is binding. As to conditions: peptide with Ube2g2, 50 mM Tris, 2 mM TCEP, pH 7.5, 25°C. The essentials:
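Samples are in 50 mM Tris, 2 mM TCEP, pH 7.5, run at 25°C on 600 and 800 MHz spectrometers with triple-resonance cryoprobes. G2BR peptide is titrated into Ube2g2 and chemical shift perturbations of Ube2g2 resonances are mapped, backed by intermolecular NOESY, to define the binding surface.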

In a further experiment the test system is gp78 RING finger. Nature of the experiment: Binding of G2BR to gp78 RING finger. Also noted: species or system human. The note with it: in the gp78 RING finger:Ube2g2:G2BR complex, separate binding experiments.
Experiment [6] has as its system Ube2g2Δ96-108. Description: Ubiquitin loading of Ube2g2Δ96-108. The class given is biochemical. As to conditions: Ube2g2Δ96-108, printed 'almost 75%'; 4 μM G2BR, 30°C.
The next experiment relates to UbcH5B. Nature of the experiment: Ubiquitylation by HsHRD1, Trc8 and GST-gp78CΔ577-643 with UbcH5B as E2. The class given is biochemical. As to conditions: HsHRD1, Trc8 and GST-gp78CΔ577-643, UbcH5B as E2, G2BR added. The essentials:
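GST fusions of the HsHRD1 or Trc8 cytoplasmic tails, or of truncated gp78, were bound to glutathione Sepharose. They were incubated 90 min with E1 and the indicated E2, with or without the indicated peptides. Beads were then washed, and bead-bound ubiquitylated material was resolved by SDS-PAGE and immunoblotted with anti-ubiquitin.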

In another experiment the test system is Ub-GFP-His6. Nature of the experiment: Ubiquitylation of Ub-GFP-His6 by gp78 cytoplasmic domain constructs. It is filed as biochemical. As to conditions: ~500 nM Ub-GFP-His6, Flag-tagged ubiquitin. The essentials:
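Purified, bacterially expressed Ub-GFP-His6 (~500 nM) served as substrate for glutathione Sepharose-bound GST-gp78 lacking aa 577-643. Reactions were stopped with 2% SDS (final). After 10 min, samples were diluted to 0.1% SDS with 8 M urea in 50 mM Tris pH 7.4. Substrate was recovered on Ni2+ beads, washed, eluted and resolved by SDS-PAGE. In controls, substrate was added after termination; some reactions ran 60 min.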

The subject of another experiment is GST-gp78CΔ577-643. Description: Autoubiquitylation of GST-gp78CΔ577-643 with Ube2g2. It is filed as biochemical, human. As to conditions: GST-gp78CΔ577-643, bead-bound, Ube2g2, E1; anti-ubiquitin immunoblot. The essentials:
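Glutathione Sepharose-bound GST fusion of the gp78 cytoplasmic tail truncated at aa 577, at the start of the G2BR, is incubated 90 min with Ube2g2 and E1, with or without synthetic or recombinant G2BR-derived peptides added in trans. After washing, ubiquitylated bead-bound material is resolved by SDS-PAGE and immunoblotted with anti-ubiquitin.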

Experiment [7] has as its target T2, Ube2g2:G2BR complex (Homo sapiens, UniProt P60604+Q9UKV5).
T2 sequence (P60604 1-165): B3 chain
T2 sequence (Q9UKV5 574-600 partner limits assumed): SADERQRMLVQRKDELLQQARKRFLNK
Description: NMR titration of Ube2g2:G2BR complex with gp78 RING finger. The class given is binding. As to conditions: for NMR Exchange timescale: Ube2g2:G2BR complex, pH 7.5, 25°C. The essentials: (§1)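 Purified gp78 RING finger is titrated into free Ube2g2 or the Ube2g2:G2BR complex in 50 mM Tris, 2 mM TCEP, pH 7.5, at 25°C, using 600 and 800 MHz spectrometers. Shifts of Ube2g2 peaks from free toward bound positions are followed. Kd comes from fitting peak positions against ligand:protein concentration.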

The target of experiment [8] is T1, Ube2g2. Description: Ubiquitin loading of Ube2g2. The class given is biochemical.
The target of another experiment is Ube2g2:G2BRΔN complex (UniProt P60604). Nature of the experiment: NMR titration.
Another experiment concerns the target UbcH5C. The note with it: ref Brzovic et al., 2006; cited from earlier work.
Experiment [9] deals with B3. Nature of the experiment: NMR titration.
The target in experiment [10] is T3, Ube2g2:G2BR complex ( | human, UniProt P60604 1-165; Q9UKV5 574-600).
T3 sequence 1: B3 chain
T3 sequence 2: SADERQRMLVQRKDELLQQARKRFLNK
Description: NMR titration.

The next experiment deals with Ube2g2:G2BRΔN. Nature of the experiment: NMR titration of Ube2g2:G2BRΔN complex with gp78 RING finger. It is filed as binding. The note with it: Ube2g2 in presence of G2BRΔN, pH 7.5, 25°C. Summed up:
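For the NMR titration, samples were in 50 mM Tris, 2 mM TCEP, pH 7.5, at 25°C, on 600 and 800 MHz spectrometers with cryoprobes. gp78 RING finger was added stepwise, and Ube2g2 peak shifts from the free toward the bound position were followed. Kd was obtained by fitting peak positions against ligand:protein concentration ratio.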

Another experiment deals with Ube2g2~Ub (Homo sapiens, UniProt P60604). Description: Discharge of ubiquitin from Ube2g2~Ub. It is filed as biochemical. As to conditions: 8 μM gp78 RING finger, Ub 80 μM, 50 mM Tris pH 7.4, 25°C.
Experiment [11] deals with T1, Ube2g2. Description: NMR titration of Ube2g2 with gp78 RING finger. The class given is binding. The note with it: Ube2g2 without G2BR, pH 7.5, 25°C. Summed up:
as §1

The target of experiment [12] is B3. Nature of the experiment: ITC.
Experiment [13] has as its target B3. Description: NMR titration. This is another data set of the same source.
For experiment [14], the target named is B3. Nature of the experiment: ITC. This is another data set of the same source.
For experiment [15], the target named is B2. Nature of the experiment: NMR titration.

Where no end group is shown, it is not given here. A value given as a limit tells only on which side of the number the result lay.

G2BRΔC (peptide) showed a dissociation constant (Kd) with Ube2g2 [1] of 192 µM.
Consider G2BRΔN (peptide), for which, in the experiment with Ube2g2 [2], the Kd worked out at 0.74 µM and the dH is -2.34 kcal/mol.
Regarding SADERQRMLVQRKDELLQQARKRFLNK [G2BR], on Ube2g2 [3] (ITC, 25°C), the “ΔG (free energy change)” value is -10.45 kcal/mol, the ΔH is reported as -56.3(±0.01) kJ mol^-1 and the ΔS was -41.8(±0.04) J K^-1 mol^-1T^-1. In addition, at Ube2g2 [3] (versus ubiquitin (~300 μM)), the “higher affinity for Ube2g2 of G2BR than of ubiquitin” value is “over 10,000 fold”. The “Ube2g2 bound (Ube2g2:RING finger)” value with Ube2g2:RING finger is on record as greater than 50%. Moreover, in the experiment with Ube2g2Δ96-108 [4], the “G2BR binding to Ube2g2Δ96-108” value was “G2BR binding was retained”. Also, on Ube2g2 [5], the “NMR Exchange timescale” value is “slow exchange and slow”. Further, in the experiment on gp78 RING finger, the “RING finger - G2BR direct interaction” value is “do not directly interact”. Also, the “decrease of the G2BR effect on ubiquitin loading by deletion of aa 96-108” value in the experiment on Ube2g2Δ96-108 [6] was roughly 75%. Further, in the experiment with UbcH5B, the “effect on ubiquitylation with UbcH5B” value is recorded as “not increased”. Besides, the “effect of G2BR on ubiquitylation of Ub-GFP-His6 by GST-gp78CΔ577-643” value with Ub-GFP-His6 is “substantially increased”. The “effect of peptide in trans on ubiquitylation of truncated gp78” value with GST-gp78CΔ577-643 is “marked increase in ubiquitylation of truncated gp78”. In addition, the “increase in affinity between the E2 and RING finger caused by G2BR binding” value on Ube2g2:G2BR complex [7] (Ube2g2:G2BR versus Ube2g2, abstract) was ~ 50 fold. The “E2 loading with ubiquitin” value on Ube2g2 [8] (12°C, with G2BR) is “almost no detectable loading”. The “effect on rate of E2 loading with ubiquitin” value on Ube2g2 [8] (30°C, 4 μM (saturating) peptide, 100 nM E1, Ub K0, versus Scr, average of two experiments) is listed as “marked decrease in the rate of E2 loading”. Moreover, the “formation of Ube2g2~Ub” value at Ube2g2 [8] (in presence of G2BR (discussion)) was “substantial delay in formation of Ube2g2~Ub”.
With “gp78 RING finger (aa 313-380) (from UniProt Q9UKV5 313-380) (domain or fragment)”, the Kd in the experiment with Ube2g2:G2BRΔN complex stood at 29 µM.
As for ubiquitin, at UbcH5C, the Kd was roughly 300 µM.
As to B1, the Kd with Ube2g2 [9] was found to be 144 ± 10 µM; with Ube2g2:G2BR complex [10], 3 ± 1 µM; on Ube2g2:G2BRΔN (50 mM Tris, 2 mM TCEP), 29 µM. For the same molecule, the “NMR Exchange timescale” value is given as “fast” in the experiment with Ube2g2:G2BRΔN; “fast exchange” with Ube2g2:G2BR complex [7]; “fast” with Ube2g2:G2BR complex [7] (listed as gp78-RING); “fast exchange” in the experiment with Ube2g2 [11]; “fast” in the experiment with Ube2g2 [11] (listed as gp78-RING). Further, in the experiment with Ube2g2~Ub, the “loss of Ub-bound Ube2g2” value is listed as “markedly accelerated”. Also, the “decrease of Kd of gp78 RING finger for Ube2g2 in presence of G2BR” value with Ube2g2:G2BR complex [7] (Ube2g2:G2BR versus Ube2g2) is reported as ~ 48 fold.
In the experiment with Ube2g2 [12], B2 came in with a Kd of 0.021 ± 0.004 µM and a dH of -13.456 ± 0.00239 kcal/mol. This molecule displayed a Kd in the experiment with Ube2g2 [13] of less than 1 µM. In addition, in the experiment with Ube2g2 [14], the “stoichiometry N” value turned out to be 1.
As to B3, the “stoichiometry N” value in experiment [15] turned out to be 1.
